This is an account of results in ChEMBL document CHEMBL4513216, “Probing the Open Global Health Chemical Diversity Library for Multistage-Active Starting Points for Next-Generation Antimalarials” (ACS Infect Dis, 2020).

The nature of this series: Toxicity liver stage against HepG2, at 10uM. It is filed as cell-based. Also on record: test concentration 10 uM, cell line HepG2-A16-CD81EGFP. Particulars: human, HepG2-A16-CD81EGFP cells; read-out: INHIBITION
In outline:
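Uninfected HepG2-A16-CD81EGFP cells, 3 × 10^3 per well, 1536-well, plated on prespotted compound at 10 μM final, parasite-free screening media added to match infected plates; puromycin 10 μM positive, DMSO 0.5% negative; run in parallel with 48 h PbLuc assay at 37 °C, 5% CO2; viability by CellTiter-Glo luminescence, normalized to controls.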
As for `CS(=O)(=O)c1ccc(O[C@H]2COCCN(Cc3ccncc3)C2)cc1`, the cytotoxicity at 10 µM was -5.33%.
As for `Cc1ccc2nc3n(c2c1)[C@@H](CNCc1nccs1)COC3`, the figure is -4.31%; as for `O=C(c1cccnc1SCc1ccccc1)N1CC[C@@H](O)C1`, -2.04%.
The figure for `CC(=O)N1N=C(c2ccco2)OC1C(=O)N(CC(C)C)CC(C)C` (stereo not drawn) is -1.31%; for `Nc1cccnc1N1CCN(c2ccccc2)CC1` it is -2.95%.
The figure for `CSCC[C@H](NC(=O)CCn1ccc2c(Cl)cccc21)C(=O)O` is 2.42%.
As to `O=C(Nc1ccccn1)c1csc(NC2CCCC2)n1`, the cytotoxicity at 10 µM came to 9.09%.
Regarding `CS(=O)(=O)N1CCC(CNC(=O)C2CCCC2)CC1`, the cytotoxicity at 10 µM amounted to 1.2%.
The figure for `CC(=O)N1CCC2(CC1)CN(C(=O)c1ccc3c(c1)OCCO3)C2` is 9.15%; for `CN1C(=O)CC[C@@H]2[C@H]1CCN2S(=O)(=O)c1cccs1` it is -1.54%.
As for `CCOCC1CN(c2ncc(F)cn2)Cc2cn(CC)nc21` (stereo not drawn), the figure is 8.31%; as for `O=C(c1ccnnc1)N1CCc2onc(CN3CCCC3)c2C1`, 7.31%; as for `CN(C)CCN1CCN(CC2CC2)c2ncccc2C1`, -3.03%.
Regarding `Cc1cccc(N2CC3(CCN(S(=O)(=O)c4ccccc4)C3)CC2=O)c1` (stereo not drawn), the cytotoxicity at 10 µM amounted to 11%.
As for `Cn1nccc1C(=O)N1CCCC2(CCN(c3ccsc3)C2=O)C1` (stereo not drawn), the figure is -121%; as for `Cc1nccc([C@@H]2C[C@@H]3CCN(Cc4cccs4)C[C@H]3O2)n1`, -143%; as for `CC(C)c1cc2c(O)nc(CSCC(=O)O)nc2s1`, -4.61%.
In the case of `CN1CCN(c2nc(O)c3c(-c4ccccn4)ccnc3n2)CC1`, the cytotoxicity at 10 µM was -6.6%.
Take `Cc1ccc(OCc2ccc(C(=O)O)s2)cc1C`: the cytotoxicity at 10 µM was 9.18%.
On to `O=C(NCc1ccccc1)NCc1nc(-c2ccncc2)n[nH]1`, for which the cytotoxicity at 10 µM is 0.449%.
Take `COCC(=O)N1CCCCC1c1ccncn1` (stereo not drawn): the cytotoxicity at 10 µM is -27.8%.
The figure for `CC(NC(=O)N1CCS(=O)(=O)CC1)c1ccc(F)cc1Cl` (stereo not drawn) is -1.28%; for `CCC(CC)c1cc(C(=O)N2CCN(C(C#N)C(C)C)CC2)on1` (stereo not drawn) it is 1.87%; for `O=C(CCC1CCCC1)N1CCC(O)(C(F)(F)F)C1` (stereo not drawn) it is -0.0394%.
As for `CCCC(C)CS(=O)(=O)NCc1cccnc1N(C)C` (stereo not drawn), the cytotoxicity at 10 µM was 2.96%.
As for `COC(=O)C1CCCCN1C(=O)c1ccc(N(C)C)cc1F` (stereo not drawn), the figure is 5.97%; as for `COc1ccc(C)cc1CN(C)CC(N)=O`, -0.691%; as for `CN(C)c1nc(CNC(=O)NC2COc3ccccc32)cs1` (stereo not drawn), -3.38%.
With `CC(Cc1ccc(C(F)(F)F)cc1)C(=O)N1CCCS1(=O)=O` (stereo not drawn), the cytotoxicity at 10 µM was -1.01%.
The figure for `CC(NC(=O)CCNC(=O)c1ccoc1)c1ccccc1` (stereo not drawn) is 5.66%; for `CC(C)c1nccn1CCC(=O)NCC(C)(O)c1ccco1` (stereo not drawn) it is 1.23%; for `CC(C)N1CCCC(CNC(=O)c2ccnc(-n3ccnc3)c2)C1` (stereo not drawn) it is -6.23%.
The figure for `Cn1cc(N2CCCC(Nc3ccc4c(c3)CCC(=O)N4)C2=O)cn1` (stereo not drawn) is -1.56%.
As for `O=C(Cc1cccs1)NCc1ccnc(OC2CCOCC2)c1`, the figure is -1.22%; as for `CCOCCOC(C)C(=O)Nc1ccc2c(ccn2CC)c1` (stereo not drawn), 3.99%.
On to `CC1CCN(CCCNC(=O)C2CCCCC2)CC1`, for which the cytotoxicity at 10 µM is -2.63%.
The figure for `CC(C)(C(=O)NCCC(=O)O)c1cccc(Br)c1` is 7.01%.
The figure for `O=C(c1ccc(-n2cccc2)c(F)c1)N1CCCN2CCCC2C1` (stereo not drawn) is -2.45%; for `CN(C)CCN1CCC(NC2CSCCc3ccccc32)CC1` (stereo not drawn) it is -8.77%.
Take `N#Cc1cc(NC(=O)c2cscn2)ccc1N1CCC(O)CC1`: the cytotoxicity at 10 µM is 6.59%.
As for `O=C(Nc1cccc(N2CCN(CC3CC3)CC2)c1)N1CCCC1`, the figure is 0.441%; as for `O=C(NCc1ccccc1Cn1cncn1)N1CCCC1`, -5%; as for `CC(C)(C)C(=O)NCC(=O)NC1CC(c2cccc(Cl)c2)C1` (stereo not drawn), -1.72%.
As for `OC1(CNc2cc(C(F)(F)F)nc3ccccc23)CCOCC1`, the figure is -11.3%; as for `COc1ccccc1C(NC(=O)NC1CC1)c1noc(C)n1` (stereo not drawn), -4.12%.
The figure for `O=C(Nc1cc(C2CCOCC2)[nH]n1)c1ccc(Cl)cn1` is 0.78%.
With `COc1ccccc1CNC(=O)CNc1ccccc1C(C)=O`, the cytotoxicity at 10 µM came to 4.7%.
As for `CC(C1CC1)n1nccc1NC(=O)CN(C)C(=O)OC(C)(C)C` (stereo not drawn), the cytotoxicity at 10 µM stood at 0.258%.
The figure for `Cc1cccc(C(C)(C)CNC(=O)CCSc2nnnn2C)c1` is -1.09%; for `Cc1ccc(N2CCCC(N3CCC(N(C)C)CC3)C2=O)cc1` (stereo not drawn) it is -5.16%.
With `Cc1cccc(NC(=O)CCNCc2c(C)nn(C)c2N(C)C)n1`, the cytotoxicity at 10 µM was determined as 7.82%.
As for `O=C(CNC(=O)c1cnc2ccccc2c1O)NCCn1ccnc1`, the figure is -3.02%; as for `CCN(C)CC1CCN(C(=O)Nc2ccc(-c3csnn3)cc2)C1` (stereo not drawn), -2.15%; as for `CCC(CC)c1cc(CNC(=O)N2CCCC(N(C)C)C2)on1` (stereo not drawn), 1.47%.
The figure for `CC(=O)N1CCN(Cc2nnc(C(C)(C)C)o2)CC1` is -0.549%; for `Cc1nc(C)n(CC2CN(CCc3ccncc3)CCO2)n1` (stereo not drawn) it is -14.7%.
As for `CCN(CC)C(CNC(=O)c1ccc(S(C)(=O)=O)cc1)c1ccco1` (stereo not drawn), the figure is -0.00646%.
Take `Cc1ccc(C(=O)N2C[C@H](OCC3CCOCC3)[C@H]3OCCC[C@H]32)o1`: the cytotoxicity at 10 µM was -0.714%.
The figure for `Cc1nc(O)cc(CN2CC=C(c3cnn(C(C)(C)C)c3)CC2)n1` is -7.17%; for `CCc1nnsc1C(=O)NCCC1CN(C(C)C)CCO1` (stereo not drawn) it is -7.07%; for `O=C(c1ccc(C2CCCN2C(=O)c2ccc[nH]2)s1)N1CCSCC1` (stereo not drawn) it is 3.59%.
As for `Cc1cc(C(=O)N2CCc3c(nc(-c4ccncc4)[nH]c3=O)C2)no1`, the figure is -1.28%.
Turning to `COc1cccc(-c2n[nH]cc2C(=O)NC(C)c2n[nH]c(C)n2)c1` (stereo not drawn), the cytotoxicity at 10 µM is -6.26%.
As for `Cn1cc(CNCC2(O)CCCN(Cc3ccc(F)c(F)c3)C2=O)cn1` (stereo not drawn), the cytotoxicity at 10 µM is -14.5%.
The figure for `CCC(C(=O)N(C)Cc1cc(C2CC2)[nH]n1)n1cccn1` (stereo not drawn) is -8.35%; for `Cc1cncc(C(=O)N2CCC3(CC2)C(=O)Nc2ccccc23)c1` it is -137%; for `Cc1cc(C2CCC2)nc(N2CCC3(CCNC(=O)CC3)CC2)n1` it is -10.1%.
As for `CCN(CCc1nc2cc(C)ccc2[nH]1)C(=O)[C@@H](N)CCSC`, the figure is -9.28%; as for `CCn1ncnc1C1CC(=O)NCc2nc(N3CCCC3)sc21` (stereo not drawn), -2.4%; as for `Cc1cc(C)c2nc(CN(C)C(C)c3ccncn3)cc(O)c2c1` (stereo not drawn), 4.11%.
The figure for `O=C1CCC2(CCN(Cc3ncccn3)CC2)CN1CCCO` is -8.11%; for `COC1CCN(S(=O)(=O)NCC2COc3ccccc3C2)CC1` (stereo not drawn) it is -1.08%.
Consider `CCn1nc(C)c(CN(CCOC)C(=O)c2ccccc2N(C)C)c1C`, for which the cytotoxicity at 10 µM was -1.14%.
As to `CN(Cc1csc(-c2cccs2)n1)C(=O)CCn1ccccc1=O`, the cytotoxicity at 10 µM is 22.7%.
The figure for `Cc1ccc(NC2CCN(C(=O)c3cnn(C(C)(C)C)c3)CC2)nn1` is -0.939%; for `CC(C)(C)c1ncc(C(=O)NCCNS(C)(=O)=O)s1` it is -6.14%.
For `COc1ccc(NC(=O)C(C)n2cncn2)cn1` (stereo not drawn), the cytotoxicity at 10 µM was -16.4%.
As for `Cc1ccc(-c2noc(CN3CCn4c(nnc4C4CC4)C3)n2)cc1`, the cytotoxicity at 10 µM is -9.04%.
For `CC(C)CN(Cc1nc2c(cnn2C)c(=O)[nH]1)CC(C)C`, the cytotoxicity at 10 µM was -5.36%.
Take `Cc1csc(N2CCCN(C(=O)C3(C#N)CCCC3)CC2)n1`: the cytotoxicity at 10 µM was -1.01%.
Take `CC(C)c1ncc2c(n1)CN(Cc1cccc(C(N)=O)c1)CC2`: the cytotoxicity at 10 µM was -9.17%.
As for `COC(=O)c1ccc(N2CCN(C(=O)c3ccco3)C(C)C2)cc1` (stereo not drawn), the figure is -8.15%.
As for `CCCc1noc(CCC(=O)N2CCCC2c2cccc(OC)c2)n1` (stereo not drawn), the figure is -9.71%; as for `c1ncn(CC2CCCN(Cc3nc(-c4ccoc4)no3)C2)n1` (stereo not drawn), -1.43%; as for `c1ccc2nc(N3CCOC(Cn4cccn4)C3)cnc2c1` (stereo not drawn), -9.86%.
As for `Cc1cnn(CC(C)NCc2ccc(OCc3nccn3C)cc2)c1` (stereo not drawn), the figure is -10.7%; as for `CCc1n[nH]c(C2CN(C(=O)Cc3cccs3)CCO2)n1` (stereo not drawn), 2.83%; as for `Cc1nn(C)c(C)c1C1CCCN1Cc1nc2ccccc2c(=O)[nH]1` (stereo not drawn), -15.9%.
Consider `Cc1nc(-c2ccc(Cl)s2)sc1C(=O)NCCS(N)(=O)=O`, for which the cytotoxicity at 10 µM was -2.09%.
Regarding `Cc1nc(C2CCCN2C(=O)c2cc3c(s2)CCCC3)no1` (stereo not drawn), the cytotoxicity at 10 µM was -11.2%.
For `CCOCC1CC2(CCN(C(=O)c3ccc4ccccc4n3)CC2)CO1` (stereo not drawn), the cytotoxicity at 10 µM was determined as 3.79%.
As for `Cc1noc(C)c1CN1CCn2cc(CN3CCCCC3)nc2C1`, the figure is 8.95%; as for `Cc1occc1C(=O)N1CCC2(CCN(Cc3cccs3)C2)CC1`, -4.58%; as for `CC(C)NC1CCc2c(ccc(=O)n2CCN(C)C)C1` (stereo not drawn), -1.7%.
In the case of `CC(C)(C)c1n[nH]cc1CNC1CCC(C(F)(F)F)CC1` (stereo not drawn), the cytotoxicity at 10 µM turned out to be 4.25%.
As for `CN1CCN(Cc2cccnc2)C2(CCN(C3CCOCC3)C2)C1=O` (stereo not drawn), the figure is -5.87%; as for `CC(C)NC1CC2(CCNCC2)c2cc(F)ccc21` (stereo not drawn), -9.05%.
As for `COCCN1C(=O)[C@@H]2CC[C@H]1CN(c1ncccn1)C2`, the figure is 7.01%.
